Laboratory results from paper PMC9894536 (Biomaterials science, 2023).
pIC50: −log10 of the molar value. Where a SMILES comes first, the peptide text is derived from it. The star is where a group is joined. X1 = C[C@H](Cn1cnc2c(N)ncnc21)OCP(=O)(O)OCCS*; Palmitoyl = CCCCCCCCCCCCCCCC(=O)*

Tests used:
HBV = experiment: Anti-HBV efficacy, HBV DNA in supernatant of HepAD38 cells by qPCR; type: cell-based; settings: Hepatitis B virus, HePAD38, 96 h, read-out: IC50, HBV production
[1] = In vitro gel release of TFV-PA from hydrogel depots; type: physicochemical
In short: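 Hydrogels were made from 5 and 10 mM prodrug solutions and aged at 37 °C under a fixed volume of PBS release medium. Supernatant was collected and replaced at set time points up to day 30 and analysed by analytical RP-HPLC. Release is given as nanomoles and as percent of conjugate in the original gel, mean ± SD, n = 3.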

[2] = type: physicochemical; settings: addition of PBS (final 1x PBS) to 5 mM solution; 10 ul 10x PBS to 100 ul
In short: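 Aqueous prodrug solutions, brought to pH 7.4 after purification, were gelled by adding 10× PBS at a 10:1 solution-to-buffer ratio to reach 1× PBS. Gel formation and the critical gelation concentration were judged by a simple vial-inversion test across prodrug concentrations.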

[3] = Instantaneous gelation on injection into PBS; type: physicochemical; settings: 10 mM solution assembled with 10 mM Nile red, injected into 10x PBS
[4] = Critical micellization concentration by Nile red encapsulation assay; type: physicochemical; settings: fluorescence ratio 635 nm vs 660 nm, aqueous, n = 3
In short: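 Critical micellization concentration was read on a fluorometer as the concentration where the ratio of fluorescence at 635 nm (encapsulated Nile red) to 660 nm (free Nile red) shifted. Measurements were made in aqueous prodrug solutions, and data are mean ± SD of 3.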

[5] = Nanobelt width by negatively stained transmission electron microscopy; type: physicochemical; settings: TEM, 1 mM concentration, mean ± SD, n = 35
In short: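 Samples were pH 7.4 aqueous solutions (1 mM shown), negatively stained and imaged by TEM. Nanobelt widths were measured from the images and reported as mean ± SD over 35 measurements.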

[6] = Free TFV release / prodrug stability with or without dithiothreitol; type: physicochemical; settings: 100 μM in 1x PBS, 10 mM DTT, 37 °C; for TFV released by 24 hours with DTT: RP-HPLC and ESI MS

C[C@H](Cn1cnc2c(N)ncnc21)OCP(=O)(O)O [TFV, tenofovir]
pIC50 (HBV): 5.96

CCCCCCCCCCCCCCCC(=O)N[C@H](C(=O)N[C@H](C(=O)N[C@@H](CSSCCOP(=O)(O)CO[C@H](C)Cn1cnc2c(N)ncnc21)C(=O)N[C@@H](CCC(=O)O)C(=O)O)C(C)C)C(C)C [TFV-PA2] (Palmitoyl-VVC(X1)E-OH; C-terminus assumed)
average concentration in the release supernatant, 5 mM gels ([1]; 5 mM hydrogel, 37 °C, PBS release medium, RP-HPLC): 361 ± 91 µM
percent release on day 14, 5 mM gel ([1]; 5 mM hydrogel, 37 °C, PBS release medium, RP-HPLC, day 14, n = 3): 56%
prodrug released on day 14, 5 mM gel ([1]; 5 mM hydrogel, 37 °C, PBS release medium, day 14, mean ± SD): 126 ± 7 nmol
average concentration in the release supernatant, 10 mM gels ([1]; 10 mM hydrogel, 37 °C, PBS release medium, RP-HPLC): 619 ± 268 µM
percent release on day 14, 10 mM gel ([1]; 10 mM hydrogel, 37 °C, PBS release medium, RP-HPLC, day 14, n = 3): 48%
prodrug released on day 14, 10 mM gel ([1]; 10 mM hydrogel, 37 °C, PBS release medium, day 14, mean ± SD): 217 ± 12 nmol
initial prodrugs released from hydrogel by day 14 ([1]; hydrogels aged at 37 °C with PBS release medium, RP-HPLC, day 14): about 50%
gel formation of 5 mM solution [2]: weak gel formation
gelation upon injection [3]: formed gels instantly upon injection
critical micellization concentration (CMC) [4]: 51 µM
nanobelt width [5]: 11.8 ± 1.3 nm
TFV released after 1 hour with DTT ([6]; 1 hour, RP-HPLC, n = 3): more than 90%
TFV released by 24 hours with DTT [6]: all TFV released

CCCCCCCCCCCCCCCC(=O)N[C@H](C(=O)N[C@H](C(=O)N[C@H](C(=O)N[C@@H](CSSCCOP(=O)(O)CO[C@H](C)Cn1cnc2c(N)ncnc21)C(=O)N[C@@H](CCC(=O)O)C(=O)O)C(C)C)C(C)C)C(C)C [TFV-PA3] (Palmitoyl-VVVC(X1)E-OH; C-terminus assumed)
percent released on day 30, 5 mM hydrogels ([1]; 5 mM hydrogel, 37 °C, PBS release medium, RP-HPLC, day 30, mean ± SD, n = 3): 16.3 ± 1.3%
prodrug released on day 30, 5 mM hydrogels ([1]; 5 mM hydrogel, 37 °C, PBS release medium, day 30, mean ± SD): 36.7 ± 3.0 nmol
percent released on day 30, 10 mM hydrogels ([1]; 10 mM hydrogel, 37 °C, PBS release medium, RP-HPLC, day 30, mean ± SD, n = 3): 6.1 ± 0.5%
average concentration of release supernatant from day 8 onwards, 10 mM gels ([1]; 10 mM hydrogel, 37 °C, PBS release medium, day 8 onwards): 13.3 ± 4.2 µM
prodrug released on day 30, 10 mM hydrogels ([1]; 10 mM hydrogel, 37 °C, PBS release medium, day 30, mean ± SD): 27.3 ± 2.2 nmol
initial prodrugs retained in hydrogel on day 30 ([1]; hydrogels aged at 37 °C with PBS release medium, RP-HPLC, day 30): more than 80%
gel formation of 5 mM solution [2]: robust gel formation
gelation upon injection [3]: formed gels instantly upon injection
critical micellization concentration (CMC) [4]: 8 µM
nanobelt width [5]: 18.9 ± 3.0 nm
TFV released after 4 hours with DTT ([6]; 4 hours, RP-HPLC, n = 3): more than 70%
TFV released by 24 hours with DTT [6]: all TFV released
